Assay outcomes deposited in PubChem BioAssay by The Scripps Research Institute Molecular Screening Center.
OX1R antag-1 – OX1R (HCRTR1) antagonists, primary screen, fluorescence, CHO/OX1R cells, Fluo-8 calcium, orexin A. Orexin/Hypocretin receptor type 1 (Homo sapiens), O43613. inhibition, % at 5 µM. Fluo-8 calcium fluorescence. 0.43% of 330,000 active;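 active means inhibition above its plate's threshold, mean inhibition of all tested compounds on the plate plus 3 SD, cut at about 37% in these data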
Target sequence (O43613 whole entry, looked up): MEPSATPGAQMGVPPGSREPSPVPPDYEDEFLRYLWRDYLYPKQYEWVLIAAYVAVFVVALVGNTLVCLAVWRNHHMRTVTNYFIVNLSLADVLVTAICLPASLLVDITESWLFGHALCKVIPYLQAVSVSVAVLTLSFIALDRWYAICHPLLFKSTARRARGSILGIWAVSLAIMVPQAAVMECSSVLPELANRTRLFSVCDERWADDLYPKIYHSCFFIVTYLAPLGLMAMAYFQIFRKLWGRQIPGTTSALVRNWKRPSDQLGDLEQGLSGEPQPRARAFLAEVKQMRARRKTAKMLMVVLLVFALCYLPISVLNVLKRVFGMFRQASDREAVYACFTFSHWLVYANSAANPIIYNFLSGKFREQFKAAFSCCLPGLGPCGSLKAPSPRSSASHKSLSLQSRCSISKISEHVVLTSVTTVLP
CHO parental Ca – ATP-evoked calcium signal inhibitors, parental CHO, primary screen, counter-screen for OX1R antagonist project, cell-based, fluorescence, Fluo-8 calcium dye | parental CHO-K1, ATP-induced calcium, Fluo-8 fluorescence | inhibition, % at 5.6 µM | 0.63% of 330,000 active;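 active means inhibition above that plate's mean sample inhibition plus 3 SD, cut at about 26% in these data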
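test system = CHO parental line | reagent = ATP stimulus | measured by = intracellular calcium via Fluo-8 no-wash fluorescent dye | control set = ATP and no-ATP DMSO wells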
GPR7 antag – GPR7 receptor antagonists, primary screen, cell-based, fluorescence, single concentration. Neuropeptides B/W receptor type 1 (Homo sapiens), P48145. GPR7-expressing cells, fluorescence antagonist assay. inhibition, % at 4.4 µM. 1.1% of 290,000 active. AID 1861, 2009; in the data active means inhibition above about 16%, passing the limit was not always enough;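 further: cells stimulated with the agonist NPW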
zfTRPN1 agonist – zebrafish TRPN1 channel agonists, primary screen, cell-based, HEK293, calcium fluorescence | HEK293 zebrafish TRPN1-YFP, Fluo-8 calcium fluorescence; 100% = response to 87 µM carbachol | activation, % at 3 µM | 0.18% of 220,000 active | AID 1424, 2008;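 active means activation above its plate's cutoff, the mean activation of test wells on that plate plus 3 SD, cut at about 19% in these data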
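Material – zebrafish TRPN1-YFP in HEK293 cells · Doses – 3 µM single point · Schedule – dye 1 h 37 °C plus 30 min RT · Signal – Fluo-8 calcium fluorescence, excitation 470-495 nm, emission 515-575 nm · Read-out – % activation versus carbachol response · Control set – carbachol high, DMSO low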
TRPML3 agonist – human TRPML3 channel agonists, primary screen, cell-based, HEK293 TRPML3-YFP, Fluo-8 calcium fluorescence, 3 µM; 0.29% of 220,000 active; 100% = the carbachol control signal; activation, % at 3 µM; AID 1448, 2008; Mucolipin-3 (Homo sapiens), Q8TDD5;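 active means activation above its plate's cutoff, the mean activation of the plate's test wells plus 3 SD, cut at about 12% in these data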
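Test system – HEK293 line with stable expression of human TRPML3-YFP channel · Control set – carbachol 87 µM final as high control (100%), DMSO as low control (0%) · Signal – Fluo-8 calcium dye fluorescence, ex 470-495, em 515-575 nm · Incubation – 1-h 37 °C dye load, 5-s basal, 120-s post-compound reads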
OX1R antag-2 – antagonists of human orexin 1 receptor (OX1R); Orexin/Hypocretin receptor type 1 (Homo sapiens), O43613; OX1R-expressing cells, FRET antagonist read-out; inhibition, % at 6.6 µM; 1.8% of 330,000 active; in the data active means inhibition mostly above about 38%, no sharp cut-off; inactive means mostly below about 40%
Large screens that a line does not name were inactive. In the library only some 3.2% were active in any assay of this set; here they are far more common.

Cc1nc(SCc2nc3ccc(Cl)cc3[nH]2)c2oc3ccccc3c2n1	none (no result: GPR7 antag, zfTRPN1 agonist, TRPML3 agonist)
O=C(NCCOc1ccccc1)c1ccccc1Cl	none (no result: zfTRPN1 agonist, TRPML3 agonist)
Cc1cc(SCC(=O)N2CCC(c3noc4ccc(F)cc34)CC2)nc2ccccc12	OX1R antag-2 49
Cc1cc(/C=C2/C(=N)N3C(=NC2=O)SN=C3S(C)(=O)=O)c(C)n1-c1ccccc1F	OX1R antag-2 47
CCOC(=O)N1CCN(c2ncnc3c2[nH]c2ccc(F)cc23)CC1	OX1R antag-1 52, CHO parental Ca 47
COCCOC(=O)c1[nH]c2c(c1C)C(=O)CC(c1cc(OC)c(OC)c(OC)c1)C2 (centres undefined)	none (no result: zfTRPN1 agonist, TRPML3 agonist)
CCCCC[n+]1ccn(C2=C([O-])c3ccccc3C(=O)/C2=N\S(=O)(=O)c2ccc(Cl)cc2)c1	none
CN(C)S(=O)(=O)c1cccc(NC(=O)c2ccc(COc3ccccc3)cc2)c1	CHO parental Ca 55.9 (no result: zfTRPN1 agonist, TRPML3 agonist)
CN1/C(=C/C(=S)NC(=O)C2(C)CC2(Cl)Cl)C(C)(C)c2ccccc21 (centres undefined)	none
CCCCN(C(=O)c1ccc([N+](=O)[O-])o1)c1c(N)n(CCCC)c(=O)[nH]c1=O	OX1R antag-2 62 (no result: GPR7 antag, zfTRPN1 agonist, TRPML3 agonist)
O=C(Nc1cccc(Br)c1)c1ccc(OC2CSC2)cc1	none
CCNCc1cc(Cl)c(OCc2ccccc2)c(OCC)c1	none
COc1ccccc1NS(=O)(=O)c1cc([N+](=O)[O-])ccc1N/N=C/c1c(C)[nH]c2ccccc12	OX1R antag-1 46, CHO parental Ca 41
COc1cc2c(C(=O)N3CCOCC3)c(CSc3ccccc3)n(C)c2cc1Br	OX1R antag-2 56
CC1CCC(NC(=O)COC(=O)CSc2ccc(C(N)=O)cc2[N+](=O)[O-])CC1 (centres undefined)	none (no result: GPR7 antag, zfTRPN1 agonist, TRPML3 agonist)
COCCCn1c(=N)c(C(=O)NCc2ccc3c(c2)OCO3)cc2c(=O)n3ccccc3nc21	OX1R antag-2 59
COC(=O)c1c(C)oc2ccc(N(C(=O)c3ccncc3)S(=O)(=O)c3ccc(C)cc3C)cc12	CHO parental Ca 38
CSc1nc(C)cc(OCCNS(=O)(=O)c2cc(C)ccc2C)n1	OX1R antag-2 71
Cc1ccccc1CSc1nnc(-c2ccco2)n1Cc1ccco1	GPR7 antag 17, OX1R antag-2 68
O=C(COC(=O)c1ccc([N+](=O)[O-])s1)NC(=O)NCc1ccccc1	OX1R antag-2 49.0
COc1ccc(N2CCN(C(=O)COC(=O)COc3ccc(C#N)cc3)CC2)cc1	none (no result: GPR7 antag, zfTRPN1 agonist, TRPML3 agonist)
CN(C)c1nc(N)nc(-c2nc3ccccc3s2)n1	OX1R antag-2 58
CCN(CC(=O)Nc1c(F)cccc1F)C(=O)CCN1C(=O)C2CCCCC2C1=O (centres undefined)	none (no result: GPR7 antag, zfTRPN1 agonist, TRPML3 agonist)
O=C(c1cccc(Cl)c1)C1CCCN(C(=O)c2ccoc2)C1 (centres undefined)	none
CN(C)C1(CN=Cc2cc(Cl)cc([N+](=O)[O-])c2O)CCCCC1	OX1R antag-2 43.3 (no result: zfTRPN1 agonist, TRPML3 agonist)
COc1cc(S(=O)(=O)N2CCN(c3ccccn3)CC2)ccc1Br	none (no result: zfTRPN1 agonist, TRPML3 agonist)
CCOc1ccccc1N1CCN(C(=O)c2ccccc2SCC(=O)N2CCCC2)CC1	none (no result: zfTRPN1 agonist, TRPML3 agonist)
O=C1NC(=Nc2ccc3ccccc3c2)S/C1=C/c1ccco1	OX1R antag-2 42
Cc1ccc(CSCCNC(=O)c2ccccc2)cc1	none
c1ccc(-c2cc3nccc(-c4ccccn4)n3n2)cc1	OX1R antag-2 48
COCCOC(=O)c1[nH]c2c(c1C)C(=O)CC(c1ccccc1)C2 (centres undefined)	CHO parental Ca 42
COc1cccc(N2C(=O)C(c3ccccc3)=C(c3nc4ccccc4s3)C2NC(C)=O)c1 (centres undefined)	OX1R antag-2 53
O=c1[nH]c(C2CCN(S(=O)(=O)c3ccccc3)CC2)nc2c1nnn2Cc1ccccc1	none
CCOc1ccccc1NC(=O)c1cnc(NS(=O)(=O)c2ccccc2)nc1	none (no result: zfTRPN1 agonist, TRPML3 agonist)
O=Cc1ccccc1-n1cccn1	none
